≈ marks a conversion by molar mass, not a printed value. Calls of active or inactive are those of the source. The rule behind the calls is not given here.
How the values were obtained:
Mus musculus = species on record: Mus musculus; assay: Toxicity in mouse assessed as lethal dose; format: organism-based; settings: in vivo
[1] = target: T1, DNA topoisomerase 1 (Homo sapiens) (UniProt P11387); assay: Inhibition of topoisomerase 1 at 5 ug/mL
T1 sequence (whole entry): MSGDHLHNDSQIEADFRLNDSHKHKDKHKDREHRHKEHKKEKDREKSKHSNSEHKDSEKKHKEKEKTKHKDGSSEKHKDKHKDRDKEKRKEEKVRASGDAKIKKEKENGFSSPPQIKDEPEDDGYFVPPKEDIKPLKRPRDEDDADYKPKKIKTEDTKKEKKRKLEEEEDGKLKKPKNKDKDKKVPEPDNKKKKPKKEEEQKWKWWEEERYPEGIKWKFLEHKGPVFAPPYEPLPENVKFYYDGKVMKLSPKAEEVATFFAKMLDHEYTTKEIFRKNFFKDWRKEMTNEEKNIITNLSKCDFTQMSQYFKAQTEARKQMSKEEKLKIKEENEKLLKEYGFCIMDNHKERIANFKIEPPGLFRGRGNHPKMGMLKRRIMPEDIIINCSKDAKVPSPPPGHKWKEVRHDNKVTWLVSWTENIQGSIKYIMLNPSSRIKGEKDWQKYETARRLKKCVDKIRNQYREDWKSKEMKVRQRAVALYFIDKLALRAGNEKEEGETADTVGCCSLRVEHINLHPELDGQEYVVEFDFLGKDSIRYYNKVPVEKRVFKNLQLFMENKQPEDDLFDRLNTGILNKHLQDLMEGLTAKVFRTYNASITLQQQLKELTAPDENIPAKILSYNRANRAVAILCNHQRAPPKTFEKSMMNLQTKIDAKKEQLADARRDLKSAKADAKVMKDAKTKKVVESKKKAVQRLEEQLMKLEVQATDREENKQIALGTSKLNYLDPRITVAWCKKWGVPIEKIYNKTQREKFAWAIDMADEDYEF

KB = assay: Cytotoxicity against human KB cells; format: functional, cell-based
[2] = target: T1, DNA topoisomerase 1 (Homo sapiens); assay: Inhibition of topoisomerase 1 at 10 ug/mL
A10 [3] = assay: Disruption of microtubules in rat A10 cells; format: functional, cell-based
MC-38 = assay: Antitumor activity against mouse C38 cells at 1.2 to 1.5 mg/kg; format: functional, organism-based
Outline: (§1)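 In vivo mice with murine colon adenocarcinoma C38 or mammary adenocarcinoma M16, dosed at sublethal levels of 1.2-1.5 mg/kg.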

A10 [4] = assay: Induction of apoptosis in rat A10 cells assessed as apoptotic bodies at 0.01 ug/mL; format: functional, cell-based
Outline: (§2)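 A-10 smooth muscle cells grown on glass coverslips in Basal Medium Eagle with 10% fetal calf serum, exposed to a range of concentrations or vehicle for 24 h. Microfilaments stained 45 min with 100 nM TRITC-phalloidin, chromatin stained with DAPI, and cells examined by fluorescence microscopy.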

A10 [5] = assay: Disruption of cytoskeleton in rat A10 cells assessed as neuron-like gross cellular morphology; format: functional, cell-based; outline: as §2
M16 = assay: Antitumor activity against mouse M16 cells at 1.2 to 1.5 mg/kg; format: functional, organism-based; outline: as §1
A10 [6] = assay: Disruption of cytoskeleton in rat A10 cells assessed as cells with two nuclei; format: functional, cell-based; outline: as §2
LoVo = assay: Cytotoxicity against human LoVo cells; format: functional, cell-based
A10 [7] = assay: Disruption of cellular microfilament network in rat A10 cells at 0.01 to 5.0 ug/mL; format: functional, cell-based; outline: as §2

In the case of `CC[C@H](C)[C@@H]1NC(=O)CNC(=O)c2csc(n2)[C@H](C(C)(C)O)OC(=O)C(C)(C)[C@H](CCCC(C)(Cl)Cl)OC(=O)c2csc1n2` [LYNGBYABELLIN A], the Activity (Mus musculus) is reported as 2.4 mg/kg, the Activity [1] is reported as “inactive” and the IC50 (KB) is reported as 0.03 µg/mL (≈ 0.0434 µM). For the same molecule, the Activity [2] was “inactive”, the Activity (A10 [3]) was “inactive” and the Activity (MC-38) was “inactive”. The Activity (A10 [4]) was “Active”, the Activity (A10 [5]) was “Active” and the Activity (M16) was “inactive”. For the same molecule, the Activity (A10 [6]) was “Active”, the IC50 (LoVo) was 0.5 µg/mL (≈ 0.723 µM) and the Activity (A10 [7]) was “Active”.

— ChEMBL document CHEMBL1154576, “Isolation, structure determination, and biological activity of Lyngbyabellin A from the marine cyanobacterium lyngbya majuscula” (J Nat Prod, 2000)
